The results in this text go back to ChEMBL document CHEMBL4257448, “Deciphering the origins of molecular toxicity of combretastatin A4 and its glycoconjugates: interactions with major drug transporters and their safety profiles in vitro and in vivo” (Medchemcomm, 2017).

In one data set the test system is DU-145. In words: Cytotoxicity against human DU145 cells assessed as reduction in cell viability up to 20 uM after 24 hrs by MTT assay. It is filed as functional, cell-based. The method in brief:
(§1)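 Cells were grown as adherent monolayers at 37 °C in 5% CO2: SKOV3 in advanced DMEM, DU145 and MB231 in RPMI-1640 with glutamine and 10% FBS. They were seeded at 2000–7500 cells/well, treated on day 1 for 24 h with drug in DMSO (final DMSO <0.1%), then given MTT at 0.83 mg mL−1 final overnight. After SDS/HCl lysis, A570 was read as percent of drug-free control; five replicate wells.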

In the next data set the test system is SK-OV-3. The data set can be described thus: Cytotoxicity against human SKOV3 cells assessed as reduction in cell viability up to 20 uM after 24 hrs by MTT assay. Format: functional, cell-based. The method in brief:
as §1
On the technique in general: Tetrazolium dyes change colour on reduction, which living cells bring about.

The nature of data set [1]: Cytotoxicity against HEK293FT cells assessed as reduction in cell viability up to 20 uM. It is filed as cell-based. The following applies: human.
Data set [2] concerns the target T1, Solute carrier family 22 member 1 (Homo sapiens, UniProt O15245).
T1 sequence (O15245 whole entry): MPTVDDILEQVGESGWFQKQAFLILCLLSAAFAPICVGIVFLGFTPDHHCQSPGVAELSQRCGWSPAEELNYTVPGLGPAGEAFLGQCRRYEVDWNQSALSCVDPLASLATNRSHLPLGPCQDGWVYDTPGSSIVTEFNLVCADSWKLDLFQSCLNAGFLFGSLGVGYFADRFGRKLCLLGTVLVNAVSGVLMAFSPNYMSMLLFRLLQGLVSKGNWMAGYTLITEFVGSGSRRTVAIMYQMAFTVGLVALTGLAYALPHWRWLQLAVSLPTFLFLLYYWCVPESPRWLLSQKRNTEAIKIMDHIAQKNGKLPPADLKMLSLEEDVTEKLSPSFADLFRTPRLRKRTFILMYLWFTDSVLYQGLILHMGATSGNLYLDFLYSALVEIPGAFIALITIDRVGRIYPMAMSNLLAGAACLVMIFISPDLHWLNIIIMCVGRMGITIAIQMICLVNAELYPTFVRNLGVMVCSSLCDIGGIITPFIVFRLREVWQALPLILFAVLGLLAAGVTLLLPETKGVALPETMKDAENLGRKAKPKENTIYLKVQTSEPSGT
The data set can be described thus: Substrate activity at human OCT1 expressed in HEK293 cells assessed as compound uptake by HPLC-UV method. Format: ADME, cell-based.

Data set [3] in a line: Cytotoxicity against HEK293FT cells expressing GLUT1 assessed as reduction in cell viability up to 20 uM. The following applies: human. Format: cell-based.
The nature of data set [4]: Toxicity in ip dosed DBA/2 mouse assessed as reduction in 15% body weight administered as daily dose for 3 days. Format: organism-based. The following applies: in vivo. Summed up: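 Adult male DBA/2 mice were dosed i.p. at 10 mL kg−1, with 5 per group. Controls (n = 8) received saline. MTD was the dose allowing 15% median body-weight loss with no toxic deaths or marked change in general signs within 3 days.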

Data set [5] addresses T1, Solute carrier family 22 member 1. The data set can be described thus: Inhibition of human OCT1 expressed in HEK293 cells assessed as Asp+ uptake after 10 mins by fluorescence assay. Format: cell-based. The settings on record: for inhibition (INH): human, hek293, 10 min. Summed up: (§2)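 Stably transfected HEK293 cells (human OAT1, OAT3, OCT1, OCT2, OATP1B3, OATP2B1) and mock cells were assayed 16 h after seeding in HEPES uptake buffer, pH 7.2, with fluorescent probe ± compound. Incubation was 5 min for OAT1/3 and OATPs, and 10 min for OCT1/2. Reference inhibitors were probenecid (OATs), quinine (OCTs) and rifampicin (OATPs). Uptake was stopped with ice-cold PBS and cells were lysed in Tris/Triton. Fluorescence was normalised to BCA protein; triplicates, repeated 2–3 times.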

Another data set has as its system MDA-MB-231. The data set can be described thus: Cytotoxicity against human MDA-MB-231 cells assessed as reduction in cell viability up to 20 uM after 24 hrs by MTT assay. It is filed as functional, cell-based. The method in brief: as §1
Another data set deals with HEK293. The data set can be described thus: Toxicity in HEK293 cells assessed as effect on total protein up to 200 uM after 10 mins. Format: cell-based. The following applies: human, hek293, 10 min. The method in brief:
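HEK293-mock cells were exposed to 100 or 200 μM for 10 min, and total cellular protein was then measured.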

The nature of data set [6]: Aqueous solubility of the compound after 1 hrs by HPLC-UV method. It is filed as physicochemical. The following applies: deionized water. Summed up: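 Shaken in tubes at 25 °C for 1 h, protected from light, then filtered through 0.2 μm filters; filtrate diluted in deionized water and quantified by reversed-phase HPLC-UV (C18 column, room temperature, methanol/water 70:30 v/v, 1.0 mL min−1).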

Data set [7] addresses T2, Organic anion transporter 3 (Homo sapiens, UniProt Q8TCC7).
T2 sequence (Q8TCC7 whole entry): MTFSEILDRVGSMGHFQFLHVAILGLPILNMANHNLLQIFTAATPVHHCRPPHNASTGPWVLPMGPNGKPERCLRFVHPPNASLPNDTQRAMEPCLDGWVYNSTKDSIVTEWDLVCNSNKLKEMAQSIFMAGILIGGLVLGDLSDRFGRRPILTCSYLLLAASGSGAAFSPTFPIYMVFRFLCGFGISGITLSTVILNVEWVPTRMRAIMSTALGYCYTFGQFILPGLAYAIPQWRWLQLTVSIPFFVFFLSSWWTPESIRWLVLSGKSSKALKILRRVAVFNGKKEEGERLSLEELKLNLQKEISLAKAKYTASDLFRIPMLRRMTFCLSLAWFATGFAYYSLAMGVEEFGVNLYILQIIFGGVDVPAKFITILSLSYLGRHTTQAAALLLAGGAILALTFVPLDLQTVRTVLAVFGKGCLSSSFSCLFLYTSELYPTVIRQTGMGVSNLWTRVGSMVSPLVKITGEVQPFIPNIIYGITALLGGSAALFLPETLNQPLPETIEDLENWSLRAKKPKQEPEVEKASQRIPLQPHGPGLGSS
The data set can be described thus: Inhibition of human OAT3 expressed in HEK293 cells assessed as 6-CF uptake after 5 mins by fluorescence assay. It is filed as cell-based. The settings on record: for inhibition (INH): human, hek293, 5 min. The method in brief:
as §2

Data set [8] deals with T3, Solute carrier family 22 member 2 (Homo sapiens, UniProt O15244).
T3 sequence (O15244 whole entry): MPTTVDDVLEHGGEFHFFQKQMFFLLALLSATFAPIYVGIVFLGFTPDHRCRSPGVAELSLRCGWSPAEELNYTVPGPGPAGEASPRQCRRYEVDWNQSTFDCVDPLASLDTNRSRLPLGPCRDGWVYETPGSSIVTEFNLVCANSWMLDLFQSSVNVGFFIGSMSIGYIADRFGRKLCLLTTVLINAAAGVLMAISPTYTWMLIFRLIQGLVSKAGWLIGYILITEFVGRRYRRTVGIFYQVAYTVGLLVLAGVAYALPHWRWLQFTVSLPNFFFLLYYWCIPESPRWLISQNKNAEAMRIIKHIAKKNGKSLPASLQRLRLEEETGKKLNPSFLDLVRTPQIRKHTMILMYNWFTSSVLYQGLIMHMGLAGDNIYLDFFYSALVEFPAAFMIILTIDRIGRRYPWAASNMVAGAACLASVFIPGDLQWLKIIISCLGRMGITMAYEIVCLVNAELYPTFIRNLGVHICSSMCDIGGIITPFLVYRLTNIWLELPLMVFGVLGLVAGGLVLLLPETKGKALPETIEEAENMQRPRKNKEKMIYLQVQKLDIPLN
In words: Inhibition of human OCT2 expressed in HEK293 cells assessed as Asp+ uptake after 10 mins by fluorescence assay. It is filed as cell-based. The settings on record: for inhibition (INH): human, hek293, 10 min. Summed up:
as §2

One may read the IC50 as the midpoint of a concentration-inhibition curve. By solubility is commonly meant how much of the substance goes into solution per volume. A higher solubility goes with a readily soluble substance.

Values after ≈ are worked out from the molar mass of the structure shown. Active and inactive are the calls of the source. The rule behind the calls is not given here.

For the compound `COc1ccc(/C=C\c2cc(OC)c(OC)c(OC)c2)cc1O[C@@H]1O[C@H](CO)[C@@H](O)[C@H](O)[C@H]1O`, the outcome in the data set on DU-145, with SK-OV-3 and in the data set on MDA-MB-231 was Active. Further, the values for the Activity entry (in data set [1]; in data set [3]; in the data set with HEK293) were “Toxic”, “Toxic” and “Non-Toxic”, respectively. In addition, in data set [2], the Drug uptake entry is recorded as “Not Active”. The MTD at 72 h in [4] was 400 mg/kg. Also, the half-inhibitory concentration (IC50) in data set [5], in data set [7] and in data set [8] was above 200 µM throughout. For the same compound, the “inhibition (INH)” value in data set [5], in data set [7] and in data set [8] was “Dose-dependent effect” in each case. The solubility at 1 h in data set [6] is 1830 µg/mL (≈ 3820 µM).
Consider `COc1ccc(/C=C\c2cc(OC)c(OC)c(OC)c2)cc1O` [COMBRETASTATIN A4], for which the result in the data set with DU-145, in the data set with SK-OV-3 and with MDA-MB-231 was Active. The Activity entry in data set [1] is “Toxic”; in data set [3], “Toxic”; in the data set on HEK293, “Non-Toxic”. The Drug uptake entry in data set [2] is “Active”. The MTD at 72 h in data set [4] was determined as 25 mg/kg. The figures for the half-inhibitory concentration (IC50) in [5], in [7] and in data set [8] were above 200 µM, 16.4 µM and 61.9 µM, respectively. Also, the “inhibition (INH)” value in data set [5], in data set [7] and in data set [8] was “Dose-dependent effect” throughout. The compound further registered a solubility at 1 h in data set [6] of 3 µg/mL (≈ 9.48 µM).
